# Columns and labels:
# [1] = molecular target: T1, chondroitin 2-O-sulfotransferase Ust (Homo sapiens, UniProt Q9Y2C2); assay: sulfotransferase specificity panel; format: biochemical
# T1 sequence (Q9Y2C2 1-406): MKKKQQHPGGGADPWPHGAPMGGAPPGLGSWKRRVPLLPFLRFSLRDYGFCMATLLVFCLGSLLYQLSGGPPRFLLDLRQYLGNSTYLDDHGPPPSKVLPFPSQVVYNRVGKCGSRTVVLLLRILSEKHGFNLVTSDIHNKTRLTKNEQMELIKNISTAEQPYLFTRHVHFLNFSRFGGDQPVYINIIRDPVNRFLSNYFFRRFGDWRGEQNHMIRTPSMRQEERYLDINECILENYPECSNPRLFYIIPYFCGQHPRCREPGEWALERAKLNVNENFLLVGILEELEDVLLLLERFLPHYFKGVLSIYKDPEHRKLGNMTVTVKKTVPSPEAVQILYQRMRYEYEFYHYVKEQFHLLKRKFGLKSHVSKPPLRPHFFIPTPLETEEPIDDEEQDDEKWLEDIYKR
# NIH3T3 fibroblasts = assay: CS-E expression in fibroblasts; format: cell-based
# Sult2b1b = molecular target: T2, Sult2b1b (Homo sapiens, UniProt O00204); assay: sulfotransferase specificity panel; format: biochemical
# T2 sequence (O00204 1-365): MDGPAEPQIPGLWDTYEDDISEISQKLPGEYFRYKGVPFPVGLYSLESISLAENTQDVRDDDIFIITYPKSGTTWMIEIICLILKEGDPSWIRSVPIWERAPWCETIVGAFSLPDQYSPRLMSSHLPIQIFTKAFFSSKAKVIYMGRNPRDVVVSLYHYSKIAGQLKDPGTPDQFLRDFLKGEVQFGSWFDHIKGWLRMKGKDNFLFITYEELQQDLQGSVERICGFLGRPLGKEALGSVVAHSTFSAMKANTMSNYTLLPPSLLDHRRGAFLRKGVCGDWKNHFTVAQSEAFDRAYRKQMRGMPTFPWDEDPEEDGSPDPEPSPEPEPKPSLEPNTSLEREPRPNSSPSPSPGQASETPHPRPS
# Chst15 [2] = molecular target: T3, Chst15 (Homo sapiens, UniProt Q7LFX5); assay: enzyme-coupled fluorescence assay; format: biochemical
# T3 sequence (Q7LFX5 1-561): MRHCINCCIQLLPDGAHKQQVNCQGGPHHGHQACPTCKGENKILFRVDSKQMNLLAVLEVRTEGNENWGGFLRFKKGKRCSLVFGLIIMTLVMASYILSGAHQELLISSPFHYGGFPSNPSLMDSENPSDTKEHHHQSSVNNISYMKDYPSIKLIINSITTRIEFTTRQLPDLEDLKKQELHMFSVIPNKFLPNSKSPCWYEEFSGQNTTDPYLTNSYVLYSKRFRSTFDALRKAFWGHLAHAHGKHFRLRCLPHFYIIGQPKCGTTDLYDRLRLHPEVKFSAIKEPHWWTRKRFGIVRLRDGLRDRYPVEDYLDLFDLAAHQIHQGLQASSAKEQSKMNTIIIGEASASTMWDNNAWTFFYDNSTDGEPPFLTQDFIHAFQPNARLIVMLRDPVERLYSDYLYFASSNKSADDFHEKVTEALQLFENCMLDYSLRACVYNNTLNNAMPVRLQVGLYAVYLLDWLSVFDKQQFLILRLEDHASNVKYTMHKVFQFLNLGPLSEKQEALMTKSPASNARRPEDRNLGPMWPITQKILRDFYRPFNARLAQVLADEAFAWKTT
# Sult2b1a = molecular target: T4, Sult2b1a (Homo sapiens, UniProt O00204); assay: sulfotransferase specificity panel; format: biochemical
# T4 sequence (O00204 1-350 isoform O00204-2): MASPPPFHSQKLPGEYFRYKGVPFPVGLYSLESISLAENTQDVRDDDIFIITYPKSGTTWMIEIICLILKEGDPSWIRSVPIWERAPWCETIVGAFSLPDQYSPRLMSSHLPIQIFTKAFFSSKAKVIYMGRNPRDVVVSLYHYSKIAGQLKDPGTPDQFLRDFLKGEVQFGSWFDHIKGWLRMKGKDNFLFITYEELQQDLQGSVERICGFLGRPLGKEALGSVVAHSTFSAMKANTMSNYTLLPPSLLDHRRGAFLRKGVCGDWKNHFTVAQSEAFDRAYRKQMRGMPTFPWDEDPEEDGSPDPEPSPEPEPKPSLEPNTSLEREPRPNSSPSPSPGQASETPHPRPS
# Sult1e1 = molecular target: T5, Sult1e1 (Homo sapiens, UniProt P49888); assay: sulfotransferase specificity panel; format: biochemical
# T5 sequence (P49888 1-294): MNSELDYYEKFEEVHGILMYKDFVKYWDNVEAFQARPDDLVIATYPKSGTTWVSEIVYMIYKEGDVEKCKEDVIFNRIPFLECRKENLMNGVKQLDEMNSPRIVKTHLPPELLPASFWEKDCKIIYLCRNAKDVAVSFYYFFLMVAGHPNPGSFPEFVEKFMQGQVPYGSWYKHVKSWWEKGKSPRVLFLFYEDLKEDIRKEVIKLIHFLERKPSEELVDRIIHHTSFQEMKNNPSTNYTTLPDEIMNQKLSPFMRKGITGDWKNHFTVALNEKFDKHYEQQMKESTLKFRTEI
# Sult1c1 = Sult1c1 counter-screen; format: biochemical; conditions: concentrations tested 3-100 μM
# [3] = molecular target: T6, chondroitin 4-O-sulfotransferase Chst11 (Homo sapiens, UniProt Q9NPF2); assay: sulfotransferase specificity panel; format: biochemical
# T6 sequence (Q9NPF2 1-352): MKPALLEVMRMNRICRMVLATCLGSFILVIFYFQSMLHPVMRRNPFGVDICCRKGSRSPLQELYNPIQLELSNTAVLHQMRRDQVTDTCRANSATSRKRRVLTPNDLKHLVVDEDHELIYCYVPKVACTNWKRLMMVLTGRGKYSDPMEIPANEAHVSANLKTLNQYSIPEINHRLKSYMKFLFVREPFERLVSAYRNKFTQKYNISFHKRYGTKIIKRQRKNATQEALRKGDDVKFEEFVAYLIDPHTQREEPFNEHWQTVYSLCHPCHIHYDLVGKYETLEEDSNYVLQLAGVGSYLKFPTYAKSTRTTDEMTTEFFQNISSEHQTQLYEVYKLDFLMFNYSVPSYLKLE
# Chst15 [4] = molecular target: T3, Chst15; assay: [35S]-labeling assay; format: biochemical; conditions: 25 μM of inhibitor; normalized to the inhibition by compound 19; three independent measurements
# DRG neurons = assay: in vitro CSPG boundary assay; format: cell-based, rat; conditions: CSPGs from treated vs untreated Neu7 astrocytes
# In short: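 Boundary assay: purified CSPGs from Neu7 astrocytes treated with or without test compound were mixed with Texas Red dye and spotted onto glass coverslips. DRG neurons were plated on the coverslips, and the percentage of neurites crossing the CSPG boundary was scored. Mean ± S.E.M. from five experiments, 20-40 cells each.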
# [5] = liver microsome stability; format: in vitro ADME; conditions: human
# Chst15 [6] = molecular target: T3, Chst15; assay: sulfotransferase specificity panel; format: biochemical
# [7] = molecular target: heparan 3-O-sulfotransferase Hs3st1 (Homo sapiens, UniProt O14792); assay: sulfotransferase specificity panel; format: biochemical
# Sequence of heparan 3-O-sulfotransferase Hs3st1 (O14792 21-307): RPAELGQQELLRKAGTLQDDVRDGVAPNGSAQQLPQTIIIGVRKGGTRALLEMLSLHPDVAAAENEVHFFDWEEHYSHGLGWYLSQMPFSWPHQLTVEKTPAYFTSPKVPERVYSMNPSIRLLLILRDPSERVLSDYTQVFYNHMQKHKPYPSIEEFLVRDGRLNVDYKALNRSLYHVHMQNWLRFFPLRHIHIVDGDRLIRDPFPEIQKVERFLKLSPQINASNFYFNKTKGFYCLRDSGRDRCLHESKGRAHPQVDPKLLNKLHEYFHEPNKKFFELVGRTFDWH
# Neu7 astrocytes [8] = assay: disaccharide composition of secreted CSPGs; format: cell-based
# Neu7 astrocytes [9] = assay: cell-surface CS-E expression, immunostaining with CS-E-specific antibody; format: cell-based
# In short: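 Neu7 astrocytes were treated with test compound, with chlorate as comparator. Cells were co-stained with a CS-E-specific antibody and the nuclear stain DAPI, and average anti-CS-E fluorescence per condition was quantified from images. Mean ± S.E.M. of three experiments, 20-100 cells per experiment.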
# [10] = liver microsome stability; format: in vitro ADME; conditions: rat
# [11] = liver microsome stability; format: in vitro ADME; conditions: mouse
# [12] = in vivo pharmacokinetics after intravenous injection; set-up: species or system rats; conditions: rat, 3 mg/kg
# Chst15 [13] = molecular target: T3, Chst15; assay: pre-incubation and ten-fold dilution experiments; format: biochemical
# [14] = high concentrations of sodium chlorate, compared to untreated cells
smiles,measurement,setting,value
COc1cc(/C=C(\C#N)C(=O)Nc2ccc(Cl)cc2Cl)cc(Br)c1O [Compound 34],IC50,[1],2000 to 2500 nM
same,CS-E expression,NIH3T3 fibroblasts,significant loss of CS-E expression
same,IC50,Sult2b1b,19000 to 42000 nM
same,mode of inhibition,Chst15 [2]; CS-A substrate concentration varied,mixed mode of inhibition
same,Ki,"Chst15 [2]; CS-A substrate concentration varied, pseudo first-order PAPS concentration",1430 nM
same,Ki,"Chst15 [2]; PAPS concentration varied, fixed CS-A acceptor substrate (10 mM)",770 nM
same,mode of inhibition,"Chst15 [2]; PAPS concentration varied, fixed CS-A (10 mM)",competitive mode of inhibition
same,IC50,Sult2b1a,19000 to 42000 nM
same,IC50,Sult1e1,19000 to 42000 nM
same,activity against Sult1c1,Sult1c1,no activity
same,IC50,[3],2000 to 2500 nM
same,Relative Inhibition,Chst15 [4],1.35 ± 0.12
same,neurite crossing of CSPG boundary,DRG neurons,crossed more freely
same,stability in liver microsomes based on intrinsic clearance,[5],good stability
same,IC50,Chst15 [6],2000 to 2500 nM
same,specificity for GAG sulfotransferases compared to cytosolic sulfotransferases,Chst15 [6]; GAG vs cytosolic sulfotransferases,8- to 18 fold
same,IC50,[7],2000 to 2500 nM
same,inhibition at 25 µM,"Neu7 astrocytes [8]; Astrocyte, read-out: reduction in the CS-E sulfation motif on secreted CSPGs",67.8 ± 10.9%
same,cell-surface CS-E expression,Neu7 astrocytes [9]; 10 μM or 25 μM,"significant, dose-dependent decrease"
same,stability in liver microsomes based on intrinsic clearance,[10],good stability
same,stability in liver microsomes based on intrinsic clearance,[11],good stability
same,clearance,[12],21 mL/min/kg
same,half-life,[12],1.6 h
same,effect of pre-incubation time on Chst15 inhibition,Chst15 [13]; inhibitor pre-incubated with Chst15 for various lengths of time,Longer pre-incubation times lead to greater inhibition of the enzyme
same,Chst15 activity in ten-fold dilution experiments,Chst15 [13]; up to 100 μM of 34,rapidly restored
[Na+].[O-][Cl+2]([O-])[O-] [sodium chlorate],decrease in CS-E of secreted CSPGs,Neu7 astrocytes [8]; [14],31.6 ± 10.9%
same,increase in uCS of secreted CSPGs,Neu7 astrocytes [8]; [14],39.7 ± 15.6%
same,cell-surface CS-E expression,"Neu7 astrocytes [9]; doses as high as 25 mM, compared to 34",did not reduce CS-E levels to as large an extent

# — publication PMC5896753 (ACS chemical biology, 2017)
